Twelve compounds from ChEMBL document CHEMBL1125554, “Studies on pyridonecarboxylic acids. 1. Synthesis and antibacterial evaluation of 7-substituted-6-halo-4-oxo-4H-[1,3]thiazeto[3,2-a]quinoline-3-carboxylic acids” (J Med Chem, 1992) can be followed below.

The nature of series [1]: Lethal dose on systemic infections in mice after oral administration. It is filed as toxicity, organism-based. Conditions: mouse, in vivo. A digest of the protocol:
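Acute oral toxicity: the suspension was given orally in 0.5% HPC-SL to Slc:SD rats, although the section heading says mice. Males weighed 141-168 g and females 113-127 g, five per group. LD50 was determined by the method of Weil 7 days after dosing.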

For series [2], the species on record is Mus musculus. The series can be described thus: Compound was evaluated for oral efficacy on systemic infections in mice by Escherichia coli KC-14. The format is functional. A digest of the protocol:
(§1)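 Male ddY mice (20 ± 2 g), seven per dose group. Challenge was intraperitoneal, 0.5 mL of bacteria suspended in 5% gastric mucin: E. coli KC-14 at 4.3 × 10⁴ cfu/mL or P. aeruginosa E-2 at 2.88 × 10⁵ cfu/mL. Drug was suspended in 0.5% HPC-SL and given orally 2 h (E. coli) or 1 h (P. aeruginosa) after challenge. ED50 was calculated by Probit from 7-day survival.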

The species named for series [3] is Mus musculus. In words: Compound was evaluated for oral Pseudomonas aeruginosa E-2. The format is functional. The essentials: as §1
The next series concerns Micrococcus luteus. In words: In vitro antibacterial activity against Micrococcus luteus ATCC 9341. It is filed as functional. The essentials: (§2)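 MIC (μg/mL) by 2-fold agar dilution on Sensitivity Test agar, following the Japan Society of Chemotherapy MIC Committee method. Inocula were about 10⁶ cfu/mL. Growth was read after 20 h incubation at 37 °C.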
Another series concerns Escherichia coli. The series can be described thus: In vitro antibacterial activity against Escherichia coli NIH JC-2. The format is functional. A digest of the protocol:
as §2

The subject of another series is Shigella flexneri. In words: In vitro antibacterial activity against Shigella flexneri 2a EW-10. The format is functional. A digest of the protocol:
as §2

For a further series, the system named is Staphylococcus aureus. The series can be described thus: In vitro antibacterial activity against Staphylococcus aureus 209P JC-1. It is filed as functional. A digest of the protocol:
as §2

A further series has as its system Serratia marcescens. In words: In vitro antibacterial activity against Serratia marcescens IFO 3736. The format is functional. The essentials:
as §2

Another series relates to Pseudomonas aeruginosa. The series can be described thus: In vitro antibacterial activity against Pseudomonas aeruginosa E-2. It is filed as functional. A digest of the protocol: as §2
The next series has as its system Klebsiella pneumoniae. In words: In vitro antibacterial activity against Klebsiella pneumoniae K-1966. The format is functional. The essentials: as §2
Where [4] appears, read: Micrococcus luteus, ATCC 9341, read-out: MIC.
[5] abbreviates: Escherichia coli, read-out: MIC.
[6] abbreviates: Shigella flexneri, read-out: MIC.
Where [7] appears, read: Staphylococcus aureus, read-out: MIC.
The mark [8] stands for this setting: Serratia marcescens, IFO 3736, read-out: MIC.
[9] abbreviates: Pseudomonas aeruginosa, read-out: MIC.
Setting [10] is: Klebsiella pneumoniae, read-out: MIC.

Converted amounts (≈) assume the structure as drawn.

`Cc1oc(=O)oc1CN1CCN(c2cc3c(cc2F)c(=O)c(C(=O)O)c2n3C(C)S2)CC1` (stereo not drawn) [PRULIFLOXACIN]: in [1], the 50% lethal dose (LD50) was above 500 mg/kg. Besides, the ED50 in the series listed under Mus musculus [2] was 0.35 mg/kg; in the series filed under Mus musculus [3] it was 8.02 mg/kg.
For the compound `CC1Sc2c(C(=O)O)c(=O)c3cc(F)c(N4CCN(C)CC4)cc3n21` (stereo not drawn), the minimum inhibitory concentration (MIC) turned out to be 1.56 µg/mL (≈ 4.29 µM) in the series on Micrococcus luteus (setting [4]); 0.025 µg/mL (≈ 0.0688 µM) in the series with Escherichia coli (setting [5]); 0.0125 µg/mL (≈ 0.0344 µM) in the series with Shigella flexneri (setting [6]); 0.1 µg/mL (≈ 0.275 µM) in the series on Staphylococcus aureus (setting [7]); 0.05 µg/mL (≈ 0.138 µM) with Serratia marcescens (setting [8]); 0.39 µg/mL (≈ 1.07 µM) with Pseudomonas aeruginosa (setting [9]). In addition, the MIC in the series on Klebsiella pneumoniae (setting [10]) turned out to be 0.025 µg/mL (≈ 0.0688 µM). In addition, the ED50 in the series filed under Mus musculus [2] amounted to 0.97 mg/kg; in the series filed under Mus musculus [3], 8.84 mg/kg.
On to `CC1COc2c(N3CCN(C)CC3)c(F)cc3c(=O)c(C(=O)O)cn1c23` (stereo not drawn) [OFLOXACIN], for which the minimum inhibitory concentration (MIC) with Micrococcus luteus (setting [4]) was found to be 3.13 µg/mL (≈ 8.66 µM); in the series with Escherichia coli (setting [5]), 0.1 µg/mL (≈ 0.277 µM); in the series on Shigella flexneri (setting [6]), 0.1 µg/mL (≈ 0.277 µM); with Staphylococcus aureus (setting [7]), 0.39 µg/mL (≈ 1.08 µM); in the series with Serratia marcescens (setting [8]), 0.39 µg/mL (≈ 1.08 µM); in the series on Pseudomonas aeruginosa (setting [9]) it was 1.56 µg/mL (≈ 4.32 µM). Moreover, the MIC in the series with Klebsiella pneumoniae (setting [10]) came out at 0.025 µg/mL (≈ 0.0692 µM). Besides, the 50% effective dose (ED50) in the series listed under Mus musculus [2] was found to be 0.55 mg/kg; in the series listed under Mus musculus [3], 23 mg/kg.
For the compound `O=C(O)c1cn(C2CC2)c2cc(N3CCNCC3)c(F)cc2c1=O` [CIPROFLOXACIN], the MIC in the series with Micrococcus luteus (setting [4]) stood at 1.56 µg/mL (≈ 4.71 µM); in the series on Escherichia coli (setting [5]), 0.0125 µg/mL (≈ 0.0377 µM); in the series on Shigella flexneri (setting [6]), 0.006 µg/mL (≈ 0.0181 µM); in the series on Staphylococcus aureus (setting [7]), 0.1 µg/mL (≈ 0.302 µM); in the series on Serratia marcescens (setting [8]), 0.1 µg/mL (≈ 0.302 µM); with Pseudomonas aeruginosa (setting [9]) it was 0.2 µg/mL (≈ 0.604 µM). Moreover, the MIC in the series on Klebsiella pneumoniae (setting [10]) amounted to 0.006 µg/mL (≈ 0.0181 µM). For the same compound, the ED50 in the series filed under Mus musculus [2] is 0.45 mg/kg; in the series listed under Mus musculus [3] it was 9.01 mg/kg.
As for `CC1Sc2c(C(=O)O)c(=O)c3cc(F)c(N4CCNCC4)cc3n21` (stereo in doubt; 29a) [ULIFLOXACIN], the MIC against Micrococcus luteus was 0.78 µg/mL (≈ 2.23 µM); in the series with Escherichia coli it was 0.0125 µg/mL (≈ 0.0358 µM); against Shigella flexneri, 0.006 µg/mL (≈ 0.0172 µM); with Staphylococcus aureus, 0.05 µg/mL (≈ 0.143 µM); against Serratia marcescens, 0.05 µg/mL (≈ 0.143 µM); in the series on Pseudomonas aeruginosa, 0.2 µg/mL (≈ 0.572 µM). Further, the MIC with Klebsiella pneumoniae stood at 0.006 µg/mL (≈ 0.0172 µM).
`CCN1CCN(c2cc3c(cc2F)c(=O)c(C(=O)O)c2n3C(C)S2)CC1` (stereo not drawn): the minimum inhibitory concentration (MIC) in the series with Micrococcus luteus (setting [4]) came to 1.56 µg/mL (≈ 4.13 µM); in the series with Escherichia coli (setting [5]) it was 0.05 µg/mL (≈ 0.132 µM); in the series on Shigella flexneri (setting [6]), 0.025 µg/mL (≈ 0.0662 µM); in the series with Staphylococcus aureus (setting [7]) it was 0.1 µg/mL (≈ 0.265 µM); in the series on Serratia marcescens (setting [8]) it was 0.1 µg/mL (≈ 0.265 µM); in the series with Pseudomonas aeruginosa (setting [9]) it was 0.78 µg/mL (≈ 2.07 µM). Further, in the series on Klebsiella pneumoniae (setting [10]), the MIC was 0.05 µg/mL (≈ 0.132 µM).
`CCOC(=O)c1c2n(c3cc(N4CCN(CC(C)=O)CC4)c(F)cc3c1=O)C(C)S2` (stereo not drawn): the ED50 in the series listed under Mus musculus [2] worked out at 0.78 mg/kg; in the series listed under Mus musculus [3], 27 mg/kg.
`CN1CCN(c2cc3c(cc2F)c(=O)c(C(=O)O)c2n3CS2)CC1`: the MIC in the series on Micrococcus luteus (setting [4]) turned out to be 12.5 µg/mL (≈ 35.8 µM); in the series with Escherichia coli (setting [5]) it was 0.0125 µg/mL (≈ 0.0358 µM); in the series with Shigella flexneri (setting [6]), 0.006 µg/mL (≈ 0.0172 µM); in the series on Staphylococcus aureus (setting [7]), 0.05 µg/mL (≈ 0.143 µM); with Serratia marcescens (setting [8]), 0.05 µg/mL (≈ 0.143 µM); with Pseudomonas aeruginosa (setting [9]), 0.39 µg/mL (≈ 1.12 µM). Besides, the minimum inhibitory concentration (MIC) in the series on Klebsiella pneumoniae (setting [10]) is 0.025 µg/mL (≈ 0.0716 µM). Moreover, the figures for the median effective dose (ED50) in the series listed under Mus musculus [2] and in the series filed under Mus musculus [3] were 1.77 mg/kg and 16.4 mg/kg, respectively.
As to `O=C(O)c1c2n(c3cc(N4CCNCC4)c(F)cc3c1=O)C(c1ccccc1F)S2` (stereo not drawn), the MIC came to 12.5 µg/mL (≈ 29.1 µM) in the series on Micrococcus luteus (setting [4]); 0.39 µg/mL (≈ 0.908 µM) in the series with Escherichia coli (setting [5]); 0.78 µg/mL (≈ 1.82 µM) with Shigella flexneri (setting [6]); 1.56 µg/mL (≈ 3.63 µM) in the series on Staphylococcus aureus (setting [7]); 12.5 µg/mL (≈ 29.1 µM) in the series on Serratia marcescens (setting [8]); 3.13 µg/mL (≈ 7.29 µM) with Pseudomonas aeruginosa (setting [9]). In the series with Klebsiella pneumoniae (setting [10]), the MIC was 0.78 µg/mL (≈ 1.82 µM).
`O=C(O)c1c2n(c3cc(N4CCNCC4)c(F)cc3c1=O)C(c1ccccc1)S2` (stereo not drawn): the MIC in the series with Micrococcus luteus (setting [4]) came to 3.13 µg/mL (≈ 7.61 µM); in the series with Escherichia coli (setting [5]), 0.025 µg/mL (≈ 0.0608 µM); in the series on Shigella flexneri (setting [6]) it was 0.025 µg/mL (≈ 0.0608 µM); in the series on Staphylococcus aureus (setting [7]), 0.2 µg/mL (≈ 0.486 µM); in the series on Serratia marcescens (setting [8]), 0.05 µg/mL (≈ 0.122 µM); in the series on Pseudomonas aeruginosa (setting [9]), 0.2 µg/mL (≈ 0.486 µM). Moreover, the MIC in the series on Klebsiella pneumoniae (setting [10]) was found to be 0.025 µg/mL (≈ 0.0608 µM).
As to `CCOC(=O)c1c2n(c3cc(N4CCN(C)CC4)c(F)cc3c1=O)C(c1ccccc1)S2` (stereo not drawn), the ED50 is 0.89 mg/kg in the series listed under Mus musculus [2] and 18.1 mg/kg in the series filed under Mus musculus [3].
Turning to `CC1Sc2c(C(=O)O)c(=O)c3cc(F)c(N4CCSCC4)cc3n21` (stereo not drawn), the minimum inhibitory concentration (MIC) with Micrococcus luteus (setting [4]) was 0.78 µg/mL (≈ 2.13 µM); with Escherichia coli (setting [5]), 0.2 µg/mL (≈ 0.546 µM); in the series on Shigella flexneri (setting [6]) it was 0.1 µg/mL (≈ 0.273 µM); in the series on Staphylococcus aureus (setting [7]), 0.025 µg/mL (≈ 0.0682 µM); in the series on Serratia marcescens (setting [8]) it was 0.39 µg/mL (≈ 1.06 µM); in the series on Pseudomonas aeruginosa (setting [9]), 0.39 µg/mL (≈ 1.06 µM). For the same compound, the minimum inhibitory concentration (MIC) in the series with Klebsiella pneumoniae (setting [10]) came to 0.2 µg/mL (≈ 0.546 µM).

One may read the LD50 as the dose expected to kill half of the subjects tested. High values mean a less toxic substance, low ones a more toxic substance. Usually ED50 stands for the dose at which the effect has come halfway, by size or by number of responders. Low readings indicate greater potency, high ones weaker potency. The MIC is the lowest concentration that inhibits growth of the organism.
